Data reported in ChEMBL document CHEMBL3244248, “Substituted 3-amino-1,1-diaryl-2-propanols as potential antidepressant agents” (J Med Chem, 1979).
Activity calls are given as the source filed them. No cut-off for these calls is given here.

Tests used:
Mus musculus [1] = test: Antidepressant activity against reserpine-induced hypothermia CFLP mouse model assessed as change in esophageal temperature at 100 mg/kg, po treated before 2 to 24 hrs of reserpine challenge; format: functional, organism-based; design: dose 100 mg/kg
Method in brief: (§1)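 Male CFLP mice (18–23 g), two groups of five, received oral compound or vehicle 24, 18 and 2 h before iv reserpine base (1 mg/kg). Esophageal temperature was read before reserpine and at 2, 4 and 6 h. Test-minus-control mean differences at the three times were summed and corrected for the 0 h difference, giving Δ6 (°C).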

Mus musculus [2] = test: Antidepressant activity against reserpine-induced hypothermia CFLP mouse model assessed as change in esophageal temperature < 5 degC at 30 mg/kg, po treated before 2 to 24 hrs of reserpine challenge
Mus musculus [3] = test: Antidepressant activity against reserpine-induced hypothermia CFLP mouse model assessed as change in esophageal temperature at 5 mg/kg, po treated before 2 to 24 hrs of reserpine challenge; format: functional, organism-based; design: dose 5 mg/kg; method in brief: as §1
Mus musculus [4] = species: Mus musculus; test: Anticholinergic effect in CFLP mouse assessed as mydriasis; details: in vivo
Ileum = test: Anticholinergic effect in guinea pig ileum assessed as inhibition of acetylcholine-induced contraction; format: tissue-based; details: Cavia porcellus, read-out: pA2 (converted)
Method in brief: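 Guinea pig ileum contracted by acetylcholine. ED50 values were generated from a dose–response fit, p = D^E/(D^E + K^E), and converted to pA2. pA2 is the negative log10 of the molar antagonist concentration that reduces the effect of two equal acetylcholine doses to that of a single dose.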

[5] = Anticholinergic effect in sc dosed CFLP mouse assessed as inhibition of pilocarpine-induced salivation; format: organism-based; details: in vivo
Method in brief: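 Male CFLP mice (18–23 g), groups of eight. Vehicle or drug was given sc 20 min before urethane anaesthesia (1.8 g/kg sc), and pilocarpine (2 mg/kg sc) followed 10 min later. Salivation areas on chromatography paper were measured by planimeter every 5 min for 35 min. Percentage change from control was regressed against log dose to give an ED50 with fiducial limits.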

Mus musculus [6] = test: Antidepressant activity against reserpine-induced hypothermia CFLP mouse model assessed as change in esophageal temperature at 3 mg/kg, po treated before 2 to 24 hrs of reserpine challenge; format: functional, organism-based; design: dose 3 mg/kg; method in brief: as §1
Mus musculus [7] = test: Antidepressant activity against reserpine-induced hypothermia CFLP mouse model assessed as change in esophageal temperature < 5 degC at 100 mg/kg, po treated before 2 to 24 hrs of reserpine challenge; format: functional, organism-based; design: dose 100 mg/kg; method in brief: as §1
Mus musculus [8] = test: Antidepressant activity against reserpine-induced hypothermia CFLP mouse model assessed as change in esophageal temperature at 10 mg/kg, po treated before 2 to 24 hrs of reserpine challenge; format: functional, organism-based; design: dose 10 mg/kg; method in brief: as §1
Mus musculus [9] = test: Antidepressant activity against reserpine-induced hypothermia CFLP mouse model assessed as change in esophageal temperature at 30 mg/kg, po treated before 2 to 24 hrs of reserpine challenge; format: functional, organism-based; design: dose 30 mg/kg; method in brief: as §1
Mus musculus [10] = test: Antidepressant activity against reserpine-induced hypothermia CFLP mouse model assessed as change in esophageal temperature at 60 mg/kg, po treated before 2 to 24 hrs of reserpine challenge; format: functional, organism-based; design: dose 60 mg/kg; method in brief: as §1
Mus musculus [11] = test: Antidepressant activity against reserpine-induced hypothermia CFLP mouse model assessed as change in esophageal temperature at 4 mg/kg, po treated before 2 to 24 hrs of reserpine challenge; format: functional, organism-based; design: dose 4 mg/kg; method in brief: as §1
Rattus norvegicus = test: Toxicity in substantia nigra lesioned rat assessed as turning behaviour up to 50 mg/kg, po; format: organism-based; design: dose 50 mg/kg, route oral; details: in vivo
Method in brief: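 Rats with a unilateral substantia nigra lesion, dosed orally at up to 50 mg/kg, and observed for turning.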

Brain = test: In vivo inhibition of hydroxytryptamine-induced depletion of rat brain noradrenaline; format: functional
[12] = Inhibition of radiolabeled 5-hydroxytryptamine uptake in whole rat brain synaptosome; format: functional, tissue-based
Mus musculus [13] = test: Toxicity in mouse assessed as CNS stimulation up to 8 mg/kg, po; format: organism-based, Central nervous system; design: dose 8 mg/kg, route oral; details: in vivo
Mus musculus [14] = test: Antidepressant activity against reserpine-induced hypothermia CFLP mouse model assessed as change in esophageal temperature at 1 mg/kg, po treated before 2 to 24 hrs of reserpine challenge; format: functional, organism-based; design: dose 1 mg/kg; method in brief: as §1
[15] = Inhibition of radiolabeled dopamine uptake in whole rat brain synaptosome; format: functional, tissue-based
[16] = Inhibition of radiolabeled noradrenaline uptake in whole rat brain synaptosome; format: functional, tissue-based
Mus musculus [17] = test: Antidepressant activity against reserpine-induced hypothermia CFLP mouse model assessed as change in esophageal temperature at 6 mg/kg, po treated before 2 to 24 hrs of reserpine challenge; format: functional, organism-based; design: dose 6 mg/kg; method in brief: as §1
Mus musculus [18] = test: Antidepressant activity against reserpine-induced hypothermia CFLP mouse model assessed as change in esophageal temperature at 16 mg/kg, po treated before 2 to 24 hrs of reserpine challenge; format: functional, organism-based; design: dose 16 mg/kg; method in brief: as §1
Mus musculus [19] = test: Antidepressant activity against reserpine-induced hypothermia CFLP mouse model assessed as change in esophageal temperature at 20 mg/kg, po treated before 2 to 24 hrs of reserpine challenge; format: functional, organism-based; design: dose 20 mg/kg; method in brief: as §1

COC(c1ccccc1)(c1ccccc1)C(O)CN(C)C (stereo unspecified)
deltaT (Mus musculus [1]): 6.9 °C

CN(C)CC(O)(c1ccccc1)C(c1ccccc1)c1ccccc1 (stereo unspecified)
Activity (Mus musculus [2]): inactive

CN(C)CC(O)C(c1ccccc1)c1cccc(C(F)(F)F)c1.Cl (stereo unspecified)
deltaT (Mus musculus [3]): 9 °C
ED50 (Mus musculus [4]): 26 mg/kg
Kb (Ileum): 1.58 µM

CN(C)CC(O)C(c1ccccc1)c1cccc(Br)c1.Cl (stereo unspecified)
deltaT (Mus musculus [3]): 12.4 °C
ED50 [5]: > 100 mg/kg
ED50 (Mus musculus [4]): 49 mg/kg
Activity (Mus musculus [6]): inactive
Kb (Ileum): 7.94 µM

CN(C)CC(O)C(c1ccccc1)C1CCCCC1 (stereo in doubt; 39a)
Activity (Mus musculus [7]): inactive

COc1ccc(C(c2ccccc2)C(O)CN(C)C)cc1 (stereo unspecified)
deltaT (Mus musculus [8]): 5.9 °C

Cc1ccccc1C(c1ccccc1)C(O)CN(C)C (stereo unspecified)
deltaT (Mus musculus [8]): 10.4 °C

CN(C)CC(O)C(O)(c1ccccc1)c1ccc(F)cc1 (stereo unspecified)
deltaT (Mus musculus [8]): 7.5 °C

OC(CN1CCOCC1)C(c1ccccc1)c1ccccc1 (stereo unspecified)
deltaT (Mus musculus [1]): 11 °C

CN(C)CC(OC(=O)c1ccccc1)C(c1ccccc1)c1cccc(Cl)c1 (stereo unspecified)
deltaT (Mus musculus [8]): 5.2 °C

CN(C)CC(O)C(c1ccccc1)c1ccc(Cl)c(Cl)c1 (stereo unspecified)
deltaT (Mus musculus [8]): 7.2 °C

Br.CN(C)CC(O)C(c1ccccc1)c1ccccc1 (stereo unspecified)
deltaT (Mus musculus [3]): 5.3 °C
ED50 [5]: 36 mg/kg
ED50 (Mus musculus [4]): 53 mg/kg
Kb (Ileum): 6.31 µM

CN(C)CC(O)C(CCc1ccccc1)c1ccccc1 (stereo unspecified)
deltaT (Mus musculus [1]): 7.4 °C

CN(C)CC(O)C(Cc1ccccc1)c1ccccc1 (stereo unspecified)
deltaT (Mus musculus [9]): 8.6 °C

CN(C)CC(O)C(c1ccccc1)c1cccs1 (stereo unspecified)
deltaT (Mus musculus [10]): 8.4 °C

Br.CN(C)C[C@H](O)C(c1ccccc1)c1ccccc1
ED50 [5]: 63 mg/kg
ED50 (Mus musculus [4]): 26 mg/kg
Kb (Ileum): 3.16 µM

CC(O)(CN)C(c1ccccc1)c1ccccc1 (stereo unspecified)
Activity (Mus musculus [7]): inactive

CCN(CC)CC(O)C(c1ccccc1)c1ccccc1 (stereo unspecified)
deltaT (Mus musculus [8]): 5 °C

CC(=O)OC(CN(C)C)C(c1ccccc1)c1ccccc1 (stereo unspecified)
deltaT (Mus musculus [3]): 10.2 °C
Activity (Mus musculus [11]): inactive

OC(CN1CCCCC1)C(c1ccccc1)c1ccccc1 (stereo unspecified)
deltaT (Mus musculus [1]): 9.9 °C

CN(Cc1ccccc1)CC(O)C(c1ccccc1)c1ccc(F)cc1 (stereo unspecified)
deltaT (Mus musculus [8]): 7.3 °C

CNCC(C)(O)C(c1ccccc1)c1ccccc1 (stereo unspecified)
deltaT (Mus musculus [9]): 8.9 °C

CCN(C)CC(O)C(c1ccccc1)c1ccccc1.Cl (stereo unspecified)
Activity (Mus musculus [3]): inactive
ED50 [5]: 43 mg/kg
deltaT (Mus musculus [8]): 10.2 °C
ED50 (Mus musculus [4]): 36 mg/kg
Kb (Ileum): 50.1 µM

CNCC(O)C(c1ccccc1)c1ccccc1Cl (stereo unspecified)
deltaT (Mus musculus [3]): 8.6 °C

Cc1ccc(C(c2ccccc2)C(O)CN(C)C)cc1 (stereo unspecified)
Activity (Mus musculus [7]): inactive

NCC(O)C(c1ccccc1)c1ccccc1 (stereo unspecified)
Activity (Mus musculus [7]): inactive

CN(C)CC(O)C(c1ccccc1)c1cccc(Cl)c1.Cl (stereo unspecified)
ED50 [5]: 33 mg/kg
Activity (Rattus norvegicus): Non-toxic
ED50 (Brain): 30 mg/kg
IC50 [12]: 9.8 µM
Activity (Mus musculus [13]): Toxic
deltaT (Mus musculus [14]): 5.3 °C
ED50 (Mus musculus [4]): 42 mg/kg
IC50 [15]: 8.9 µM
IC50 [16]: 1.2 µM
Kb (Ileum): 15.8 µM

CNCC(O)C(c1ccccc1)c1ccc(Cl)cc1 (stereo unspecified)
deltaT (Mus musculus [8]): 8.8 °C

CNCC(O)C(c1ccccc1)c1ccccc1.Cl (stereo unspecified)
ED50 [5]: 40 mg/kg
ED50 (Mus musculus [4]): 144 mg/kg
deltaT (Mus musculus [17]): 6.1 °C
Kb (Ileum): 10 µM

CN(CCCO)CC(O)C(c1ccccc1)c1ccccc1 (stereo unspecified)
deltaT (Mus musculus [9]): 12.4 °C

CN1CCN(CC(O)C(c2ccccc2)c2ccccc2)CC1 (stereo unspecified)
deltaT (Mus musculus [9]): 6.3 °C

CN(C)CC(O)C(c1ccccc1)C1CCCCC1 (stereo in doubt; 39b)
Activity (Mus musculus [7]): inactive

CNCC(O)C(c1ccccc1)c1ccc(C)cc1 (stereo unspecified)
Activity (Mus musculus [2]): inactive
deltaT (Mus musculus [1]): 5.4 °C

Br.CN(C)C[C@@H](O)C(c1ccccc1)c1ccccc1
ED50 [5]: 51 mg/kg
ED50 (Mus musculus [4]): 46 mg/kg
Kb (Ileum): 7.94 µM

CN(C)CC(O)C(c1ccccc1)c1ccccc1Cl.Cl (stereo unspecified)
ED50 [5]: 24 mg/kg
deltaT (Mus musculus [14]): 6.6 °C
ED50 (Mus musculus [4]): 29 mg/kg
Kb (Ileum): 6.31 µM

CN(C)CC(O)C(c1ccccc1)c1ccc(Cl)cc1.O=C(O)CCC(=O)O (stereo unspecified)
ED50 [5]: 71 mg/kg
deltaT (Mus musculus [18]): 6.3 °C
ED50 (Mus musculus [4]): 40 mg/kg
Kb (Ileum): 7.94 µM

CN(C)CC(O)C(c1ccccc1)c1cc(Cl)cc(Cl)c1 (stereo unspecified)
deltaT (Mus musculus [6]): 6.2 °C

CN(Cc1ccccc1)CC(O)C(c1ccccc1)c1ccccc1 (stereo unspecified)
deltaT (Mus musculus [8]): 6.1 °C

CN(C)CC(O)C(O)(c1ccccc1)c1ccccc1 (stereo unspecified)
deltaT (Mus musculus [9]): 5.5 °C

OC(CNCc1ccccc1)C(c1ccccc1)c1ccccc1 (stereo unspecified)
Activity (Mus musculus [7]): inactive

CN(C)CCCN1c2ccccc2CCc2ccccc21 [IMIPRAMINE]
ED50 [5]: 3.3 mg/kg
deltaT (Mus musculus [19]): 6.8 °C
ED50 (Mus musculus [4]): 20 mg/kg
Kb (Ileum): 0.00126 µM

CN(C)CC(O)C(c1ccccc1)c1ccc(F)cc1 (stereo unspecified)
deltaT (Mus musculus [3]): 5.8 °C
ED50 [5]: > 100 mg/kg
ED50 (Mus musculus [4]): 26 mg/kg
Kb (Ileum): 15.8 µM

CN(C)CC(O)C(c1ccc(F)cc1)c1ccc(F)cc1 (stereo unspecified)
deltaT (Mus musculus [8]): 7.8 °C
